Holding throughout (type): physicochemical
Data set [1] in a line: Photostability in phosphate-buffered saline assessed as paclitaxel release at pH 7.4 after irradiation with UV laser of 355 nm, 10 Hzm 5 mJ irradiation. Particulars: buffer. The method in brief: (§1)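 The conversion profile was measured in 10 mM PBS (pH 7.4) under pulsed UV laser irradiation (355 nm, 10 Hz, 5 mJ). The released isotaxel then undergoes spontaneous O–N intramolecular acyl migration to give paclitaxel.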

Data set [2] in a line: Solubility in water at 15 degC. Particulars: in the assay text read “25 degC” for “15 degC”. The method in brief:
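The filtrate of the aqueous preparation was analysed by RP-HPLC. Water solubility was quantified against a calibration curve built from standard solutions of known prodrug amounts.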

The nature of data set [3]: Photostability in phosphate-buffered saline assessed as 7-[Bis-[2-[[2-(dimethylamino)ethyl]amino]-2-oxoethyl]amino]-4-(hydroxymethyl) coumarin hydrochloride release at pH 7.4 after 1 hr of irradiation with UV light of 365 nm, 6W irradiation. To be noted: buffer, pH 7.4, 1 h. In a few lines: (§2)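 Prodrug, coumarin or parent drug, as a 2 mM DMSO stock, was diluted 3:297 into 10 mM PBS (pH 7.4). It was irradiated at room temperature with a 365 nm, 6 W UV lamp, and conversion was followed by HPLC.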

Data set [4] in a line: Photostability in phosphate-buffered saline assessed as paclitaxel release at pH 7.4 after 4 mins of irradiation with UV laser of 355 nm, 10 Hzm 5 mJ irradiation. To be noted: buffer, pH 7.4, 4 min. The method in brief: as §1
Data set [5] is described as follows: Stability in solid state at -20 degC after 4 months. Particulars: 2922 h.
Data set [6] in a line: Photostability in phosphate-buffered saline assessed as paclitaxel release at pH 7.4 after 4 mins of irradiation with UV light of 365 nm, 6W irradiation. Particulars: buffer, pH 7.4, 4 min. In a few lines:
as §2

Data set [7] is described as follows: Stability in phosphate-buffered saline at pH 7.4 at 4 degC after 1 month. To be noted: buffer, pH 7.4, 730.5 h.

Converted amounts (≈) assume the structure as drawn. Where only a bound is given, the exact number is not on record here.

Regarding `CC(=O)O[C@H]1C(=O)[C@@]2(C)[C@H]([C@H](OC(=O)c3ccccc3)[C@]3(O)C[C@H](OC(=O)[C@H](OC(=O)c4ccccc4)[C@@H](NC(=O)OCc4cc(=O)oc5cc(N(CC(=O)NCCN(C)C)CC(=O)NCCN(C)C)ccc45)c4ccccc4)C(C)=C1C3(C)C)[C@]1(OC(C)=O)CO[C@@H]1C[C@@H]2O.Cl`, the t1/2 in data set [1] is recorded as 15.1 min. The compound further registered a solubility in data set [2] above 100000 µg/mL. Also, the Activity in data set [3] is 11%; in data set [4] it was 24%; in data set [6] it was 69%. For the same compound, the Stability result in data set [5] and in data set [7] was “Stable” each time.
With `CC(=O)O[C@H]1C(=O)[C@@]2(C)[C@H]([C@H](OC(=O)c3ccccc3)[C@]3(O)C[C@H](OC(=O)[C@H](OC(=O)c4ccccc4)[C@@H](N)c4ccccc4)C(C)=C1C3(C)C)[C@]1(OC(C)=O)CO[C@@H]1C[C@@H]2O` [ISOTAXEL], the concentration in solution in data set [2] (solubility) was 450 µg/mL (≈ 527 µM).

For the origin of these results see ChEMBL document CHEMBL1150310, “Development of novel water-soluble photocleavable protective group and its application for design of photoresponsive paclitaxel prodrugs” (Bioorg Med Chem, 2008).
